Assay results: ChEMBL document CHEMBL1649319, “In vitro antifungal activities of isavuconazole and comparators against rare yeast pathogens” (2010)
Values after ≈ are worked out from the molar mass of the structure shown.

What was measured:
Format in all cases: functional
[1] = system: Cutaneotrichosporon mucoides; experiment: Antifungal activity against Trichosporon mucoides after 48 hrs by Etest
How it was run: (§1)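 Etest on 2% glucose-RPMI agar. Yeast suspensions were swabbed across the plates and strips applied, then incubated at 35°C for 48 h. MIC was the lowest concentration where the elliptical inhibition zone border met the strip scale. Each reading was raised to the next 2-fold dilution on the CLSI scale and converted to log2. Isolates were revived from −70°C stocks on potato dextrose or Sabouraud agar.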

[2] = system: Rhodotorula mucilaginosa; experiment: Antifungal activity against Rhodotorula mucilaginosa after 48 hrs by Etest; how it was run: as §1
[3] = system: Magnusiomyces capitatus; experiment: Antifungal activity against Dipodascus capitatus after 48 hrs by broth microdilution method
How it was run: (§2)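 CLSI M27-A3 broth microdilution. Isolates were identified by ITS1-5.8S-ITS2 sequencing, kept at −70°C in sterile water, and revived on potato dextrose or Sabouraud agar. Drug ranges in wells were 0.015–16 or 0.125–128 μg/ml, depending on the agent. Plates were incubated at 35°C and MICs read visually at 48 h. QC strains were C. krusei ATCC 6258 and C. parapsilosis ATCC 22019.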

[4] = Antifungal activity against Trichosporon jirovecii after 48 hrs by broth microdilution method; details: Cutaneotrichosporon jirovecii; how it was run: as §2
[5] = system: Magnusiomyces capitatus; experiment: Antifungal activity against Dipodascus capitatus after 3 days by broth microdilution method; details: 72 h
[6] = Antifungal activity against Trichosporon domesticum after 48 hrs by broth microdilution method; details: Apiotrichum domesticum; how it was run: as §2
[7] = system: Saccharomyces cerevisiae; experiment: Antifungal activity against Saccharomyces cerevisiae after 48 hrs by Etest; how it was run: as §1
[8] = system: Trichosporon asahii; experiment: Antifungal activity against Trichosporon asahii after 48 hrs by Etest; how it was run: as §1
[9] = Antifungal activity against Trichosporon domesticum after 48 hrs by Etest; details: Apiotrichum domesticum; how it was run: as §1
[10] = system: Magnusiomyces capitatus; experiment: Antifungal activity against Dipodascus capitatus after 4 days by Etest; details: 96 h
[11] = system: Cutaneotrichosporon mucoides; experiment: Antifungal activity against Trichosporon mucoides after 48 hrs by broth microdilution method; how it was run: as §2
[12] = system: Rhodotorula mucilaginosa; experiment: Antifungal activity against Rhodotorula mucilaginosa after 7 days by broth microdilution method; details: 168 h
[13] = system: Rhodotorula mucilaginosa; experiment: Antifungal activity against Rhodotorula mucilaginosa after 48 hrs by broth microdilution method; how it was run: as §2
[14] = system: Trichosporon asahii; experiment: Antifungal activity against Trichosporon asahii after 48 hrs by broth microdilution method; how it was run: as §2
[15] = system: Trichosporon inkin; experiment: Antifungal activity against Trichosporon inkin after 48 hrs by broth microdilution method; how it was run: as §2
[16] = system: Saccharomyces cerevisiae; experiment: Antifungal activity against Saccharomyces cerevisiae after 48 hrs by broth microdilution method; how it was run: as §2
[17] = system: Trichosporon inkin; experiment: Antifungal activity against Trichosporon inkin after 48 hrs by Etest; how it was run: as §1
[18] = system: Trichosporon; experiment: Antifungal activity against Trichosporon sp. after 3 days by broth microdilution method; details: 72 h
[19] = system: Magnusiomyces capitatus; experiment: Antifungal activity against Dipodascus capitatus after 48 hrs by Etest; how it was run: as §1
[20] = system: Trichosporon; experiment: Antifungal activity against Trichosporon sp. after 4 days by Etest; details: 96 h
[21] = system: Cutaneotrichosporon mucoides; experiment: Antifungal activity against Trichosporon mucoides assessed as percent susceptible isolates after 48 hrs by broth microdilution method
How it was run: (§3)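 Broth microdilution MICs (CLSI, 35°C, visual read at 48 h) were sorted into categories using CLSI M27-A3 triazole breakpoints. Susceptible was ≤1 or ≤8 μg/ml, SDD was 2 or 16–32 μg/ml, and resistant was ≥4 or ≥64 μg/ml, depending on the agent. Each category is the percentage of isolates falling in it.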

[22] = Antifungal activity against Trichosporon jirovecii after 48 hrs by Etest; details: Cutaneotrichosporon jirovecii; how it was run: as §1
[23] = system: Saccharomyces cerevisiae; experiment: Antifungal activity against Saccharomyces cerevisiae after 5 days by broth microdilution method; details: 120 h
[24] = system: Cutaneotrichosporon mucoides; experiment: Antifungal activity against Trichosporon mucoides assessed as percent susceptible/dose-dependent isolates after 48 hrs by broth microdilution method; how it was run: as §3
[25] = system: Rhodotorula mucilaginosa; experiment: Antifungal activity against Rhodotorula mucilaginosa after 7 days by Etest; details: 168 h

SMILES: CC[C@@H]([C@H](C)O)n1ncn(-c2ccc(N3CCN(c4ccc(OC[C@@H]5CO[C@@](Cn6cncn6)(c6ccc(F)cc6F)C5)cc4)CC3)cc2)c1=O [POSACONAZOLE]
- MIC50 [1]: 0.125 mg/L (≈ 0.178 µM)
- MIC90 [1]: 0.5 mg/L (≈ 0.713 µM)
- MIC [2]: > 16 mg/L
- MIC50 [2]: > 16 mg/L
- MIC90 [2]: > 16 mg/L
- MIC50 [3]: 0.125 mg/L (≈ 0.178 µM)
- MIC90 [3]: 0.5 mg/L (≈ 0.713 µM)
- MIC50 [4]: 0.125 mg/L (≈ 0.178 µM)
- MIC90 [4]: 0.25 mg/L (≈ 0.357 µM)
- MIC50 [5]: 0.125 mg/L (≈ 0.178 µM)
- MIC90 [5]: 0.5 mg/L (≈ 0.713 µM)
- MIC50 [6]: 0.125 mg/L (≈ 0.178 µM)
- MIC90 [6]: 0.25 mg/L (≈ 0.357 µM)
- MIC50 [7]: 2 mg/L (≈ 2.85 µM)
- MIC90 [7]: > 16 mg/L
- MIC50 [8]: 0.125 mg/L (≈ 0.178 µM)
- MIC90 [8]: 0.5 mg/L (≈ 0.713 µM)
- MIC50 [9]: 0.125 mg/L (≈ 0.178 µM)
- MIC90 [9]: 0.5 mg/L (≈ 0.713 µM)
- MIC50 [10]: 0.06 mg/L (≈ 0.0856 µM)
- MIC90 [10]: 0.5 mg/L (≈ 0.713 µM)
- MIC50 [11]: 0.125 mg/L (≈ 0.178 µM)
- MIC90 [11]: 0.25 mg/L (≈ 0.357 µM)
- MIC50 [12]: 1 mg/L (≈ 1.43 µM)
- MIC90 [12]: 8 mg/L (≈ 11.4 µM)
- MIC50 [13]: 1 mg/L (≈ 1.43 µM)
- MIC90 [13]: 8 mg/L (≈ 11.4 µM)
- MIC50 [14]: 0.125 mg/L (≈ 0.178 µM)
- MIC90 [14]: 0.25 mg/L (≈ 0.357 µM)
- MIC50 [15]: 0.125 mg/L (≈ 0.178 µM)
- MIC90 [15]: 0.25 mg/L (≈ 0.357 µM)
- MIC50 [16]: 1 mg/L (≈ 1.43 µM)
- MIC90 [16]: 2 mg/L (≈ 2.85 µM)
- MIC50 [17]: 0.125 mg/L (≈ 0.178 µM)
- MIC90 [17]: 0.5 mg/L (≈ 0.713 µM)
- MIC50 [18]: 0.125 mg/L (≈ 0.178 µM)
- MIC90 [18]: 0.25 mg/L (≈ 0.357 µM)
- MIC50 [19]: 0.06 mg/L (≈ 0.0856 µM)
- MIC90 [19]: 0.5 mg/L (≈ 0.713 µM)
- MIC50 [20]: 0.125 mg/L (≈ 0.178 µM)
- MIC90 [20]: 0.5 mg/L (≈ 0.713 µM)
- MIC50 [21]: 0.125 mg/L (≈ 0.178 µM)
- MIC90 [21]: 0.25 mg/L (≈ 0.357 µM)
- MIC50 [22]: 0.125 mg/L (≈ 0.178 µM)
- MIC90 [22]: 0.5 mg/L (≈ 0.713 µM)
- MIC50 [23]: 1 mg/L (≈ 1.43 µM)
- MIC90 [23]: 2 mg/L (≈ 2.85 µM)
- MIC50 [24]: 0.125 mg/L (≈ 0.178 µM)
- MIC90 [24]: 0.25 mg/L (≈ 0.357 µM)
- MIC [25]: > 16 mg/L
- MIC50 [25]: > 16 mg/L
- MIC90 [25]: > 16 mg/L

SMILES: C[C@@H](c1ncncc1F)[C@](O)(Cn1cncn1)c1ccc(F)cc1F [VORICONAZOLE]
- MIC50 [1]: 0.03 mg/L (≈ 0.0859 µM)
- MIC90 [1]: 0.125 mg/L (≈ 0.358 µM)
- MIC50 [2]: > 16 mg/L
- MIC90 [2]: > 16 mg/L
- MIC50 [3]: 0.06 mg/L (≈ 0.172 µM)
- MIC90 [3]: 0.25 mg/L (≈ 0.716 µM)
- MIC50 [4]: 0.06 mg/L (≈ 0.172 µM)
- MIC90 [4]: 0.25 mg/L (≈ 0.716 µM)
- MIC50 [5]: 0.06 mg/L (≈ 0.172 µM)
- MIC90 [5]: 0.25 mg/L (≈ 0.716 µM)
- MIC50 [6]: 0.06 mg/L (≈ 0.172 µM)
- MIC90 [6]: 0.25 mg/L (≈ 0.716 µM)
- MIC50 [7]: 0.03 mg/L (≈ 0.0859 µM)
- MIC90 [7]: 0.125 mg/L (≈ 0.358 µM)
- MIC50 [8]: 0.03 mg/L (≈ 0.0859 µM)
- MIC90 [8]: 0.125 mg/L (≈ 0.358 µM)
- MIC50 [9]: 0.03 mg/L (≈ 0.0859 µM)
- MIC90 [9]: 0.125 mg/L (≈ 0.358 µM)
- MIC50 [10]: 0.03 mg/L (≈ 0.0859 µM)
- MIC90 [10]: 0.06 mg/L (≈ 0.172 µM)
- MIC50 [11]: 0.06 mg/L (≈ 0.172 µM)
- MIC90 [11]: 0.25 mg/L (≈ 0.716 µM)
- MIC50 [12]: 2 mg/L (≈ 5.73 µM)
- MIC90 [12]: 8 mg/L (≈ 22.9 µM)
- MIC50 [13]: 2 mg/L (≈ 5.73 µM)
- MIC90 [13]: 8 mg/L (≈ 22.9 µM)
- MIC50 [14]: 0.06 mg/L (≈ 0.172 µM)
- MIC90 [14]: 0.25 mg/L (≈ 0.716 µM)
- MIC50 [15]: 0.06 mg/L (≈ 0.172 µM)
- MIC90 [15]: 0.25 mg/L (≈ 0.716 µM)
- MIC50 [16]: 0.125 mg/L (≈ 0.358 µM)
- MIC90 [16]: 0.25 mg/L (≈ 0.716 µM)
- MIC50 [17]: 0.03 mg/L (≈ 0.0859 µM)
- MIC90 [17]: 0.125 mg/L (≈ 0.358 µM)
- MIC50 [18]: 0.06 mg/L (≈ 0.172 µM)
- MIC90 [18]: 0.25 mg/L (≈ 0.716 µM)
- MIC50 [19]: 0.03 mg/L (≈ 0.0859 µM)
- MIC90 [19]: 0.06 mg/L (≈ 0.172 µM)
- MIC50 [20]: 0.03 mg/L (≈ 0.0859 µM)
- MIC90 [20]: 0.125 mg/L (≈ 0.358 µM)
- MIC50 [21]: 0.06 mg/L (≈ 0.172 µM)
- MIC90 [21]: 0.25 mg/L (≈ 0.716 µM)
- MIC50 [22]: 0.03 mg/L (≈ 0.0859 µM)
- MIC90 [22]: 0.125 mg/L (≈ 0.358 µM)
- MIC50 [23]: 0.125 mg/L (≈ 0.358 µM)
- MIC90 [23]: 0.25 mg/L (≈ 0.716 µM)
- MIC50 [24]: 0.06 mg/L (≈ 0.172 µM)
- MIC90 [24]: 0.25 mg/L (≈ 0.716 µM)
- MIC50 [25]: > 16 mg/L
- MIC90 [25]: > 16 mg/L
